Source: paper PMC6872935 (Nature materials, 2019)

Tests used:
[1] = system: HCT116 cells; assay: CEST MRI of incubated cells; format: cell-based, human; details: 500 μM, 3 h; for CEST signal, fold less compared to Olsa-RVRR: after subtracting values of non-treated cells; for OlsaCEST signal, fold larger compared to free olsalazine: in vitro
[2] = system: DNA methyltransferase (DNMT); assay: DNMT activity/inhibition assay kit on nuclear extracts of treated cells; format: cell-based, human; details: HCT116 cells, 500 μM for 3 h, measured 48 h later, n=3
Summary of the method: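 5×10⁶ HCT116 cells were incubated 3 h at 37 °C with or without 500 μM test compound, washed three times and cultured in fresh McCoy's 5A. After 48 h, nuclear proteins were extracted with a kit and quantified by Bradford assay. DNMT activity was measured with an activity/inhibition kit using 8 μg nuclear protein per well.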

[3] = molecular target: furin (Homo sapiens, UniProt P09958); assay: Furin-controlled condensation in solution followed by HPLC; format: biochemical; details: 25 μM, 250 μM GSH + 0.5 nmol U-1 furin, 12 h, 37 °C
furin, sequence (P09958 108-595 limits assumed): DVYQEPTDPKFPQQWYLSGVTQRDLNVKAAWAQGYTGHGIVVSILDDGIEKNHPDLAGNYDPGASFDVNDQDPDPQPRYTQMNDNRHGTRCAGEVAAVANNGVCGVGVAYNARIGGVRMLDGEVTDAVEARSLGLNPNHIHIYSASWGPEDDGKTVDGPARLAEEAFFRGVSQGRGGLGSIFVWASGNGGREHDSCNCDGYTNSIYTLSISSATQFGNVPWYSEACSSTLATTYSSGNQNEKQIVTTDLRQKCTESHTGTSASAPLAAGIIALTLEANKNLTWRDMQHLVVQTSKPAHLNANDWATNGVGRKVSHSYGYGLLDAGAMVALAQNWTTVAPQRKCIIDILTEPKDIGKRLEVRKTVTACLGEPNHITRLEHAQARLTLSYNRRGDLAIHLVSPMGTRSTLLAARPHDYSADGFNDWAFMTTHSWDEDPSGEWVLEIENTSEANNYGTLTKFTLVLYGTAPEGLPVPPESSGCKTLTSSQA
Summary of the method: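 25 μM test compound was incubated with 250 μM GSH at 37 °C, pH 7.4. Reduction alone ran 2 h; with 0.5 nmol U⁻¹ furin added, incubation ran 12 h. Reduced, cleaved and condensed products were followed by HPLC. Conversion to dimer was tracked as a function of time.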

[4] = TEM and DLS of nanoparticle formation; format: physicochemical; details: 250 μM GSH + 0.5 nmol U-1 furin, 12 h, furin buffer
Summary of the method: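 25 μM test compound was incubated 12 h in furin buffer with 250 μM GSH and 0.5 nmol U⁻¹ furin. The resulting particles were examined by TEM, and their size distribution was measured by DLS.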

[5] = system: HCT116 cells; assay: 3D-SIM super-resolution fluorescence imaging of cells; format: cell-based, human; details: 8 μM, 3 h
Summary of the method: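 Cells were exposed for 3 h to 8 μM test compound or free Alexa 488, PBS-washed, fixed 10 min in 4% paraformaldehyde and mounted in DAPI-containing medium. Super-resolution images were acquired with simultaneous 405 nm (DAPI) and 488 nm (Alexa 488) excitation. Experiments were repeated three times.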

[6] = system: LoVo cells; assay: 3D-SIM super-resolution fluorescence imaging of cells; format: cell-based, human; details: 8 μM, 3 h
Summary of the method: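 Cells were incubated 3 h with 8 μM Alexa-conjugated test probe or free Alexa 488 dye, then washed three times with PBS. They were fixed in 4% paraformaldehyde for 10 min, washed again and mounted with DAPI-containing medium. 3D-SIM used 405 nm (DAPI) and 488 nm (Alexa 488) excitation. Experiments were repeated three times.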

[7] = system: HCT116 and LoVo tumors; assay: 3D-SIM imaging of resected tumors; format: in vivo, NU/J nude mouse; details: 50 nmol i.v., tumors resected at 2 h post-injection
Summary of the method: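 Female NU/J nude mice, 6-8 weeks old, carried s.c. xenografts of 1×10⁶ HCT116 and 1×10⁶ LoVo cells. Each received 50 nmol of test compound or free Alexa 488 i.v.; tumors were resected at 2 h. Tissue was formalin-fixed overnight, cryoprotected overnight in 30% w/v sucrose at 4 °C, OCT-embedded, cut at 10 μm and DAPI-mounted. Imaging used 405/488 nm excitation.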

[8] = system: HCT116 tumor; assay: Anti-tumor treatment response; format: in vivo, NU/J nude mice; details: 0.1 mmol/kg i.v., Q3D×8, n=4 mice
Summary of the method: (§1)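 At 50–100 mm³, mice were randomised into three groups (n=4). Groups received i.v. 0.1 mmol/kg test compound, parent drug or PBS, all in 1% DMSO, every 3 days (Q3D×8). Caliper volume = (smallest dimension)² × largest × 0.5. Day-33 volumes were expressed relative to PBS.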

[9] = Ex vivo CEST MRI of organs; format: in vivo, NU/J nude mice; details: 0.2 mmol/kg i.v.; 2 h p.i. for Olsa-RVRR, 0.5 h p.i. for olsalazine; n=4 mice
Summary of the method: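 Female nude mice carried s.c. HCT116 (left flank) and LoVo (right flank) xenografts of 100-200 mm³. They received 0.2 mmol/kg test compound i.v. in PBS with 1% DMSO and were killed at 2 h or 30 min. Major organs were placed in PBS in a sealed well plate for CEST imaging. Signal was computed as MTR_asym, expressed relative to muscle; mean±SD, n=4.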

[10] = system: HCT116 cells; assay: Cell viability, acridine orange/propidium iodide counting; format: cell-based, human; details: 48 h incubation
[11] = In vitro CEST MRI of solutions; format: physicochemical; details: 11.7 T, 37 °C
Summary of the method: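 Compound (0.625–10 mM) was dissolved in 10 mM PBS and titrated with 3 M HCl/NaOH to pH 5.0–8.0. Samples in 1 mm capillaries were held at 37 °C at 11.7 T. RARE CEST used TR/TE 6,000/5 ms, B₁ 3.6 μT, and offsets −12 to 12 ppm in 0.3 ppm steps. B₀ was WASSR-corrected. MTR_asym was computed from ±Δω signals over S₀; exchange rate came from QUESP across saturation powers.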

[12] = system: LoVo tumor; assay: Anti-tumor treatment response; format: in vivo, NU/J nude mice; details: 0.1 mmol/kg i.v., Q3D×8, n=4 mice
Summary of the method: as §1

[13] = Mouse body weight during treatment; format: in vivo, NU/J nude mice; details: 0.1 mmol/kg i.v., Q3D×8, n=4 mice
Summary of the method: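 Female NU/J nude mice, 6-8 weeks old, carried s.c. xenografts of 1×10⁶ HCT116 (left flank) and 1×10⁶ LoVo (right flank) cells. Repeated i.v. dosing (QD3×8) began after tumor cell injection, with a PBS control group. Body weight was recorded over time and reported as mean±SD, n=4 mice.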

[14] = system: HCT116 tumor; assay: In vivo CEST MRI of tumor xenograft; design: species or system NU/J nude mice; details: 0.2 mmol/kg i.v.; no significant difference between HCT116 and LoVo tumors
Summary of the method: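 Female NU/J nude mice bore s.c. HCT116 (left flank) and LoVo (right flank) xenografts, 1×10⁶ cells each. At 100–200 mm³, mice received i.v. 0.2 mmol/kg test compound or parent drug in PBS with 1% DMSO. Serial CEST MRI over 24 h at 11.7 T used RARE, TR/TE 5,000/3.7 ms, B₁ 3.6 μT, t_sat 4 s, and offsets ±7.4–12.6 ppm. The 0 h MTR_asym was subtracted; n=4 mice.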

## Ac-Arg-Val-Arg-Arg-Cys(StBu)-Lys(olsalazine) [CTR2]
[1]
  CEST signal, fold less compared to Olsa-RVRR: 5.2 fold
  OlsaCEST signal, fold larger compared to free olsalazine: 2.3 fold
[2]
  DNMT inhibition: no significant DNMT inhibition
[3]
  furin cleavage of the reduced compound: cleaved to cleaved CTR2 without condensation
[4]
  nanoparticle formation with GSH and furin (TEM): no nanoparticles were formed

## Ac-Arg-Val-Arg-Arg-Cys(StBu)-Lys(Alexa 488)-2-cyanobenzothiazole [Alexa-RVRR]
[5]
  intracellular green fluorescence (3D-SIM): clustering of green fluorescent nanoparticles
[6]
  intracellular green fluorescence (3D-SIM): much less
[7]
  green fluorescent nanoparticles in tumors (3D-SIM): much higher quantity of green fluorescent nanoparticles

## O=C(O)c1cc(/N=N/c2ccc(O)c(C(=O)O)c2)ccc1O [olsalazine]
[8]
  average tumor volume at day 33 compared to PBS control group set at 100%: ~ 88%
[9]
  organ distribution of OlsaCEST signal ex vivo: both tumor sites showed comparable CEST signals
[1]; p>0.05
  OlsaCEST signal versus non-incubated cells: no significant difference between free olsalazine-incubated cells and non-incubated cells
[2]
  DNMT inhibition: no significant DNMT inhibition
[10]
  dose to obtain a toxic effect comparable to Olsa-RVRR at 125 μM: 2.5 mM
  fold dose increase needed versus Olsa-RVRR for comparable toxic effect: 20 fold
[11]; 10 mM in PBS
  CEST peak offset from the water proton signal: ~ 9.8 ppm
[11]; 10 mM, pH 7.4, QUESP method
  proton exchange rate (kex): 697 Hz
[12]
  average tumor volume at day 33 compared to PBS control group set at 100%: 86%
[13]
  body weight: did not show any significant differences in body weight
[14]
  maximum OlsaCEST intensity in tumors at 0.5 h p.i.: ~ 1.8%

## RKRCRV [CTR1]
[1]
  CEST signal, fold less compared to Olsa-RVRR: 4.4 fold
  OlsaCEST signal, fold larger compared to free olsalazine: 2.8 fold
[2]
  DNMT inhibition: no significant DNMT inhibition
[3]
  furin cleavage of the reduced compound: could not be further cleaved
[4]
  nanoparticle formation with GSH and furin (TEM): no nanoparticles were formed
